Reference: ChEMBL document CHEMBL1157421, “Tenacigenin B derivatives reverse P-glycoprotein-mediated multidrug resistance inHepG2/Dox cells” (J Nat Prod, 2008)
Values belong to the molecule of their own block, whether it stands above or below them.

Columns and labels:
HepG2/Dox [1] = test: Reversal of P-glycoprotein-mediated multidrug resistance in human HepG2/Dox cells assessed as increase in sensitivity at 19.6 uM in presence of puromycin; format: cell-based
Method in brief: (§1)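 Resistance reversal by SRB assay. IC50s of doxorubicin, vinblastine, puromycin or paclitaxel were measured with or without modulator, with modulator alone as negative control and verapamil as positive control. Fold sensitization is the ratio of drug IC50 without modulator to drug IC50 with it. HepG2/Dox cells were kept drug-free for at least 7 days before use. Assays were run at least three times (mean ± SD).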

HepG2 [2] = test: Reversal of P-glycoprotein-mediated drug resistance in human HepG2 cells assessed as increase in sensitivity at 39.2 uM in presence of vinblastine; format: cell-based; method in brief: as §1
HepG2/Dox [3] = test: Reversal of P-glycoprotein-mediated multidrug resistance in human HepG2/Dox cells assessed as increase in sensitivity at 39.2 uM in presence of paclitaxel; format: cell-based; method in brief: as §1
HepG2 [4] = test: Reversal of P-glycoprotein-mediated drug resistance in human HepG2 cells assessed as increase in sensitivity at 39.2 uM in presence of doxorubicin; format: cell-based; method in brief: as §1
HepG2 [5] = test: Reversal of P-glycoprotein-mediated drug resistance in human HepG2 cells assessed as increase in sensitivity at 39.2 uM in presence of puromycin; format: cell-based; method in brief: as §1
HepG2/Dox [6] = test: Reversal of P-glycoprotein-mediated multidrug resistance in human HepG2/Dox cells assessed as increase in sensitivity at 19.6 uM in presence of doxorubicin; format: cell-based; method in brief: as §1
HepG2/Dox [7] = test: Reversal of P-glycoprotein-mediated multidrug resistance in human HepG2/Dox cells assessed as increase in sensitivity at 19.6 uM in presence of paclitaxel; format: cell-based; method in brief: as §1
HepG2/Dox [8] = test: Reversal of P-glycoprotein-mediated multidrug resistance in human HepG2/Dox cells assessed as increase in sensitivity at 39.2 uM in presence of doxorubicin; format: cell-based; method in brief: as §1
HepG2 [9] = test: Growth inhibition of doxorubicin-sensitive human HepG2 cells at 80 uM; format: functional
Method in brief: (§2)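 SRB growth assay. HepG2 and HepG2/Dox cells were grown in RPMI 1640 with 10% FBS at 37 °C and 5% CO2; resistant cells were kept drug-free for at least 7 days before use. IC50 was taken from the SRB assay, with at least three repeats, reported as mean ± SD.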

HepG2 [10] = test: Reversal of P-glycoprotein-mediated drug resistance in human HepG2 cells assessed as increase in sensitivity at 39.2 uM in presence of paclitaxel; format: cell-based; method in brief: as §1
[11] = Growth inhibition of multidrug resistant human HepG2/Dox cells at 80 uM; format: functional; method in brief: as §2
HepG2/Dox [12] = test: Reversal of P-glycoprotein-mediated multidrug resistance in human HepG2/Dox cells assessed as increase in sensitivity at 39.2 uM in presence of puromycin; format: cell-based; method in brief: as §1
HepG2/Dox [13] = test: Reversal of P-glycoprotein-mediated multidrug resistance in human HepG2/Dox cells assessed as increase in sensitivity at 39.2 uM in presence of vinblastine; format: cell-based; method in brief: as §1
HepG2/Dox [14] = test: Reversal of P-glycoprotein-mediated multidrug resistance in human HepG2/Dox cells assessed as increase in sensitivity at 19.6 uM in presence of vinblastine; format: cell-based; method in brief: as §1
[15] = Growth inhibition of multidrug resistant human HepG2/Dox cells after 72 hrs by SRB assay; format: functional, cell-based
Method in brief: (§3)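 SRB growth assay giving IC50 values from at least three repeat experiments, reported as mean ± SD. HepG2/Dox is a doxorubicin-selected Pgp-overexpressing subline kept in 1.2 µM doxorubicin and grown drug-free for at least 7 days before use. Both lines grown in RPMI 1640 with 10% FBS at 37 °C, 5% CO2.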

HepG2 [16] = test: Growth inhibition of human HepG2 cells after 72 hrs by SRB assay; format: functional, cell-based; conditions: HepG2, 72 h; method in brief: as §3
HepG2 [17] = test: Cell cycle arrest in human HepG2 cells assessed as accumulation in S phase at 0.2 uM; format: functional
Method in brief: (§4)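 Cells seeded at about 2 × 10^5 per dish and left overnight, then exposed to drug for 48 h. Collected, washed in PBS, fixed in 70% EtOH at -20 °C overnight, treated with RNase A (100 µg/mL) at 37 °C for 30 min, stained with propidium iodide (40 µg/mL final) at room temperature, and phase distribution read by flow cytometry.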

[18] = Cell cycle arrest in multidrug resistant human HepG2/Dox cells assessed as accumulation in subG1 phase at 1 uM; format: functional, cell-based
Method in brief: (§5)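 Flow-cytometric cell-cycle profiling. About 2 × 10^5 cells were seeded per dish and left overnight, then exposed to medium with or without drug for 48 h. Cells were fixed in 70% EtOH at -20 °C overnight and treated with RNase A (100 µg/mL, 37 °C, 30 min). They were then stained with propidium iodide (40 µg/mL final) at room temperature for 5-10 min and read on a FACSCalibur.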

[19] = Cell cycle arrest in multidrug resistant human HepG2/Dox cells assessed as accumulation in S phase at 1 uM; format: functional, cell-based; method in brief: as §5
[20] = Cell cycle arrest in multidrug resistant human HepG2/Dox cells assessed as accumulation in G2/M phase at 10 uM; format: functional, cell-based; method in brief: as §5
[21] = Cell cycle arrest in multidrug resistant human HepG2/Dox cells assessed as accumulation in G0/G1 phase at 10 uM; format: functional, cell-based; method in brief: as §5
[22] = Cell cycle arrest in multidrug resistant human HepG2/Dox cells assessed as accumulation in S phase at 50 uM; format: functional, cell-based; method in brief: as §5
[23] = Cell cycle arrest in multidrug resistant human HepG2/Dox cells assessed as accumulation in S phase at 10 uM; format: functional, cell-based; method in brief: as §5
[24] = Cell cycle arrest in multidrug resistant human HepG2/Dox cells assessed as accumulation in G2/M phase at 50 uM; format: functional, cell-based; method in brief: as §5
[25] = Cell cycle arrest in multidrug resistant human HepG2/Dox cells assessed as accumulation in subG1 phase at 50 uM; format: functional, cell-based; method in brief: as §5
HepG2 [26] = test: Cell cycle arrest in human HepG2 cells assessed as accumulation in G2/M phase at 0.2 uM; format: functional; method in brief: as §4
HepG2 [27] = test: Cell cycle arrest in human HepG2 cells assessed as accumulation in G0/G1 phase at 0.2 uM; format: functional; method in brief: as §4
[28] = Cell cycle arrest in multidrug resistant human HepG2/Dox cells assessed as accumulation in G0/G1 phase at 1 uM; format: functional, cell-based; method in brief: as §5
[29] = Cell cycle arrest in multidrug resistant human HepG2/Dox cells assessed as accumulation in subG1 phase at 10 uM; format: functional, cell-based; method in brief: as §5
HepG2 [30] = test: Cell cycle arrest in human HepG2 cells assessed as accumulation in subG1 phase at 0.2 uM; format: functional; method in brief: as §4
[31] = Cell cycle arrest in multidrug resistant human HepG2/Dox cells assessed as accumulation in G0/G1 phase at 50 uM; format: functional, cell-based; method in brief: as §5
[32] = Cell cycle arrest in multidrug resistant human HepG2/Dox cells assessed as accumulation in G2/M phase at 1 uM; format: functional, cell-based; method in brief: as §5

IC50 (HepG2 [16]): 210 nM
SMILES: COc1ccc(C[C@H](N)C(=O)N[C@H]2[C@@H](O)[C@H](n3cnc4c(N(C)C)ncnc43)O[C@@H]2CO)cc1 [PUROMYCIN]
IC50 [15]: 20200 nM

IC50 (HepG2 [16]): 0.26 nM
SMILES: CC[C@]1(O)C[C@@H]2CN(CCc3c([nH]c4ccccc34)[C@@](C(=O)OC)(c3cc4c(cc3OC)N(C)[C@H]3[C@@](O)(C(=O)OC)[C@H](OC(C)=O)[C@]5(CC)C=CCN6CC[C@]43[C@@H]65)C2)C1 [VINBLASTINE]
IC50 [15]: 260 nM

Continued, molecule first:

SMILES: CC(=O)O[C@@H]1[C@@H](OC(=O)c2ccccc2)[C@@H]2[C@@]3(C)CC[C@H](O)C[C@@H]3CC[C@]23O[C@@]32CC[C@@H](C(C)=O)[C@@]12C [11ALPHA-O-BENZOYL-12BETA-O-ACETYLTENACIGENIN B]
Ratio IC50 (HepG2/Dox [1]): 8.1 | Ratio IC50 (HepG2 [2]): 0.9 | Ratio IC50 (HepG2/Dox [3]): 326 | Ratio IC50 (HepG2 [4]): 1.2 | Ratio IC50 (HepG2 [5]): 1 | Ratio IC50 (HepG2/Dox [6]): 10.1 | Ratio IC50 (HepG2/Dox [7]): 42.4 | Ratio IC50 (HepG2/Dox [8]): 15.6 | inhibition at 80 µM (HepG2 [9]): 50% | Ratio IC50 (HepG2 [10]): 1 | inhibition at 80 µM [11]: 50% | Ratio IC50 (HepG2/Dox [12]): 15.5 | Ratio IC50 (HepG2/Dox [13]): 53.1 | Ratio IC50 (HepG2/Dox [14]): 13

SMILES: COc1cccc2c1C(=O)c1c(O)c3c(c(O)c1C2=O)C[C@@](O)(C(=O)CO)C[C@@H]3O[C@H]1C[C@H](N)[C@H](O)[C@H](C)O1 [DOXORUBICIN]
Activity (HepG2 [17]): 8.9% | Activity [18]: 2.4% | IC50 [15]: 8600 nM | Activity [19]: 7.7% | Activity [20]: 60.8% | Activity [21]: 24.8% | Activity [22]: 5.6% | Activity [23]: 6.9% | Activity [24]: 73.4% | IC50 (HepG2 [16]): 170 nM | Activity [25]: 4.9% | Activity (HepG2 [26]): 76.6% | Activity (HepG2 [27]): 4.9% | Activity [28]: 51.3% | Activity [29]: 3.4% | Activity (HepG2 [30]): 0.9% | Activity [31]: 12% | Activity [32]: 33.5%

SMILES: CC(=O)O[C@H]1C(=O)[C@@]2(C)[C@H]([C@H](OC(=O)c3ccccc3)[C@]3(O)C[C@H](OC(=O)[C@H](O)[C@@H](NC(=O)c4ccccc4)c4ccccc4)C(C)=C1C3(C)C)[C@]1(OC(C)=O)CO[C@@H]1C[C@@H]2O [PACLITAXEL]
IC50 [15]: 1400 nM | IC50 (HepG2 [16]): 5.9 nM
